Sampled rows, rich in hits. Any-hit rate of the full collection: about 5.9%.
IDH1 R132H inh – blocks human IDH1 R132H reductase activity. O75874. diaphorase/resazurin fluorescence, 60 min. inhibition, % at 10 µM. actives 0.18% (n = 70,000). AID 624101; in the data active = inhibition above about 34%; inconclusive = no clear call, values can overlap the other calls; inactive = below about 11%
T cruzi growth-1 – inhibitors of T. cruzi proliferation | T. cruzi beta-gal in NIH3T3, GalScreen luminescence, 90 h | inhibition, % at 8.34 µM | actives 5.9% (n = 77,000);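 active = mean inhibition above about 93%, with at least 55% of replicates each passing it, limit read from the data, passing the limit was not always enough; inconclusive = only one of those two conditions holds; inactive = neither condition holds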
GASC1 inh – blocks human GASC-1 (KDM4C) demethylase activity | inhibition, % at 12.5 µM | GST-KDM4C 2-372, H3K9me3 peptide, LANCE TR-FRET | Q9H3R0 | actives 0.15% (n = 96,000);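 active = mean replicate inhibition above about 25%, with at least 55% of replicates also reaching it, limit read from the data, passing the limit was not always enough; inconclusive = only one of those two conditions met; inactive = neither condition met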
Target sequence (Q9H3R0 2-372 limits assumed): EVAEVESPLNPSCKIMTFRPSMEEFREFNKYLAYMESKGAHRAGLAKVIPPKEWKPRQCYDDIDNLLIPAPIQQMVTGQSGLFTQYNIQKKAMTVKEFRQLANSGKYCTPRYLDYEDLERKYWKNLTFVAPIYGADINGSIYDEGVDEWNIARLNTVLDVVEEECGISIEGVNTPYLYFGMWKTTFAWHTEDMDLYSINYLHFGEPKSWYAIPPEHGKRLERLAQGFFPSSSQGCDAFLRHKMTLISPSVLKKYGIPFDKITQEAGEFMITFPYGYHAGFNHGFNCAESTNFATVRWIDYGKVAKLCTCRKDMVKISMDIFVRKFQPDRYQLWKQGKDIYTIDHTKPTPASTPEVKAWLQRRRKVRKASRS
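Compound: one test concentration per compound; Material: GST-GASC-1 enzyme fragment 2-372; Amount: GASC-1 enzyme at 10 nM final in reaction; Also added: H3K9me3 peptide substrate, Fe(II), 2-oxoglutarate; Technique: LANCE TR-FRET; Times: 30 min demethylation and 1 h detection at room temperature.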
Pf Dd2 inh – blocks growth of Plasmodium falciparum Dd2 parasites; P. falciparum Dd2 growth, SYBR Green, 72 h; active compounds read low; activity change, % at 10 µM; actives 2.3% (n = 94,000); AID 1159554; in the data active = activity change below about -80%; inconclusive = no clear call, values can overlap the other calls
T cruzi growth-2 – Trypanosoma cruzi proliferation inhibition; shares compounds with T cruzi growth-1; inhibition, % at 8.35 µM; AID 651739; actives 72% (n = 5,600); T. cruzi beta-gal in NIH3T3, GalScreen luminescence, 90 h;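 active = mean replicate inhibition above about 95% and at least 55% of replicates individually reaching it, limit read from the data; inconclusive = only one of the two criteria is met; inactive = neither criterion is met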
T cruzi growth-3 – Trypanosoma cruzi proliferation inhibition. inhibition, % at 2.09 µM. T. cruzi beta-gal in NIH3T3, GalScreen luminescence, 90 h. AID 651740. actives 21% (n = 5,600). shares compounds with T cruzi growth-1;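 active = mean inhibition above about 95%, with at least 55% of replicates also reaching it, limit read from the data; inconclusive = meets just one of the two conditions; inactive = meets neither condition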
3T3 cytotox – kills mouse NIH/3T3 fibroblasts. actives 14% (n = 5,600). cytotoxicity (signal decrease), % at 8.35 µM. NIH/3T3 viability, CellTiter-Glo ATP luminescence, 90 h. shares compounds with T cruzi growth-1. AID 651742;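 active = mean signal decrease across replicates above about 35% based on untreated-well scatter, with enough replicates individually passing, limit read from the data; inconclusive = no rule stated though some were filed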
3T3 cytotox 2 – NIH/3T3 (mouse) viability loss; shares compounds with T cruzi growth-1; actives 56% (n = 5,600); NIH/3T3 viability, CellTiter-Glo ATP luminescence, 90 h; AID 651744; inhibition, % at 24.9 µM;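 active = mean loss of cell viability signal at or above a set limit, and enough replicates individually reaching it; inconclusive = meets only the mean limit or only the replicate share; inactive = meets neither condition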
Numbers stand for hits; i = inactive; ? = inconclusive; nt = no result shown.

SMILES	IDH1 R132H inh	T cruzi growth-1	GASC1 inh	Pf Dd2 inh	T cruzi growth-2	T cruzi growth-3	3T3 cytotox	3T3 cytotox 2
COc1ccc(-c2ccc([C@H]3[C@H]4CN(S(=O)(=O)c5cccs5)CCCCN4[C@H]3CO)cc2)cc1	nt	113	i	i	108	i	i	i
Cc1n[nH]c(C)c1C(=O)CC1(O)C(=O)Nc2ccc(Br)cc21 (stereo not given)	i	nt	nt	nt	nt	nt	nt	nt
O=C(Nc1cc(Cl)cc(Cl)c1)N[C@H]1CC[C@H](CCNS(=O)(=O)c2cccc(F)c2)O[C@H]1CO	i	176	i	i	104	i	i	57
CCC(=O)N1CCCCN2[C@H](CO)[C@@H](c3ccc(/C=C/c4ccccc4)cc3)[C@@H]2C1	nt	i	i	i	nt	nt	nt	nt
O=C(C1CCC1)N1CCCCN2[C@H](CO)[C@@H](c3ccc(C#CC4CCCC4)cc3)[C@H]2C1	nt	?	nt	i	i	i	i	104
Cc1ccc(S(=O)(=O)Nc2ccc3c(c2)C(=O)N([C@@H](C)CO)C[C@@H](C)[C@H](CN(C)Cc2ccc4c(c2)OCO4)OCCCC[C@H](C)O3)cc1	nt	i	i	i	nt	nt	nt	nt
C[C@H](CO)N1C[C@H](C)[C@H](CN(C)S(=O)(=O)c2ccccc2)OCCCC[C@H](C)Oc2ccc(NC(=O)Nc3ccc(F)cc3)cc2C1=O	i	109	i	i	106	i	i	?
Cc1ccccc1S(=O)(=O)N(C)C[C@@H]1OCc2ccccc2-c2ccccc2C(=O)N([C@@H](C)CO)C[C@H]1C	nt	i	i	i	nt	nt	nt	nt
Cc1cccc(-c2ccc([C@@H]3[C@H]4CN(Cc5cncnc5)CCCCN4[C@H]3CO)cc2)c1	nt	102.9	i	i	i	i	i	102.4
C[C@H](CO)N1C[C@H](C)[C@H](CN(C)CC2CCCCC2)OCCCC[C@H](C)Oc2ccc(NC(=O)Nc3ccccc3)cc2C1=O	i	?	i	i	98	i	i	105
COCC#Cc1ccc([C@H]2[C@@H](CO)N3CCCCN(S(=O)(=O)c4cccc(OC)c4)C[C@@H]23)cc1	nt	i	i	i	nt	nt	nt	nt
COc1ccc(NC(=O)N2CCCCN3[C@@H](CO)[C@H](c4ccc(C5=CCCC5)cc4)[C@@H]3C2)cc1	nt	i	nt	i	nt	nt	nt	nt
Cc1[nH]c2ccccc2c1C(=O)CSc1nnc2ccccn12	i	nt	nt	nt	nt	nt	nt	nt
COc1cccc(-c2ccc3c(c2)[C@@H]2[C@@H](CCN2C(=O)Cc2ccncc2)[C@@H](CO)N3)c1	nt	?	i	i	101	i	i	i
O=C1C(=O)N(CCCn2ccnc2)C(c2cccc(Br)c2)C1C(=O)c1ccco1 (stereo not given)	i	nt	nt	nt	nt	nt	nt	nt
C[C@H](CO)N1C[C@H](C)[C@@H](CN(C)Cc2ccccc2)OCCCC[C@H](C)Oc2ccc(NS(C)(=O)=O)cc2C1=O	i	99	i	i	i	i	i	i
COc1ccc2c3c(n(C)c2c1)[C@@H](CO)NCC31CN(Cc2ccccc2Cl)C1	nt	nt	i	i	nt	nt	nt	nt
COc1cccc(-c2ccc3c(c2)[C@@H]2[C@@H](CCN2S(=O)(=O)c2ccccc2F)[C@@H](CO)N3)c1	nt	?	i	i	98	105	i	101
CCCC#Cc1ccc2c(c1)O[C@H](CN(C)C(=O)C1CCC1)[C@@H](C)CN([C@@H](C)CO)S2(=O)=O	nt	108	i	i	102	i	i	39
COc1ccc(CN(C)C[C@@H]2OCCCC[C@@H](C)Oc3ccc(NS(=O)(=O)c4ccc(Cl)cc4)cc3C(=O)N([C@H](C)CO)C[C@H]2C)cc1	i	?	i	i	105.2	i	i	103.0
O=S(=O)(c1ccccc1)N1CCCCN2[C@H](C1)[C@H](c1ccc(C#Cc3cccnc3)cc1)[C@@H]2CO	nt	114	i	i	105	i	i	49
COc1cccc(NC(=O)CN(C)S(=O)(=O)c2ccc(OC)c(C)c2)c1	i	nt	nt	nt	nt	nt	nt	nt
Cc1ccc(OCC(=O)Nc2ccc3oc(-c4cccc(F)c4)nc3c2)c(C)c1	i	nt	nt	nt	nt	nt	nt	nt

Source: PubChem BioAssay
